This is an account of results in ChEMBL document CHEMBL4387703, “Lead optimization and biological evaluation of fragment-based cN-II inhibitors” (Eur J Med Chem, 2019).

Assay [1] addresses 5'-nucleotidase (Homo sapiens) (UniProt P21589). Description: Inhibition of recombinant cN-II (unknown origin) assessed as reduction in inorganic phosphate production at 200 uM pre-incubated for 10 mins followed by addition of IMP as substrate and measured after 5 mins by malachite green based assay relative to control. In outline:
(§1)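 Purified recombinant cN-II (0.1 μM final) in 50 mM imidazole pH 6.5, 500 mM NaCl and 10 mM MgCl2 was preincubated on ice with compound for 10 min. IMP (50 μM, equimolar Mg) was then added for 5 min at 37 °C.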

For assay [2] the target is unchanged. Description: Inhibition of recombinant cN-II (unknown origin) assessed as reduction in inorganic phosphate production at 1 mM pre-incubated for 10 mins followed by addition of IMP as substrate and measured after 5 mins by malachite green based assay relative to control. In outline:
as §1

In assay [3] the target is T1, 5'-nucleotidase (Rattus norvegicus) (UniProt P21588).
T1 sequence (whole entry): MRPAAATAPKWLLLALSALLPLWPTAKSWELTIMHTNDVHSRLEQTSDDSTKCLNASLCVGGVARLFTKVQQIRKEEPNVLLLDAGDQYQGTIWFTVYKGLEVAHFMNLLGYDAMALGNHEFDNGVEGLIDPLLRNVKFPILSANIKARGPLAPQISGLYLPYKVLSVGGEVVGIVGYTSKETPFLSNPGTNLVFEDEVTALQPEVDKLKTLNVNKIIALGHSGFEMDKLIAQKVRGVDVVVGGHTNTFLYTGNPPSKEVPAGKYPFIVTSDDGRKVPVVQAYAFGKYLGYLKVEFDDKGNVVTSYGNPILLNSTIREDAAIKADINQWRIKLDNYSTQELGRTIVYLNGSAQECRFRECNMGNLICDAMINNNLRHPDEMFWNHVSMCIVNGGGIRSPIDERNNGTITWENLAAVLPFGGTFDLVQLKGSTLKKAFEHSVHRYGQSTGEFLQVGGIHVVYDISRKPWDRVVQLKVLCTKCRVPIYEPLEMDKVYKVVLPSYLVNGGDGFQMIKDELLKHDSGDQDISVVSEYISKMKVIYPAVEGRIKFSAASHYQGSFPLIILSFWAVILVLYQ
Description: Inhibition of purified rat liver 5'-nucleotidase using IMP as substrate assessed as reduction in substrate dephosphorylation at 7 to 10 mM.

The target of assay [4] is T1, 5'-nucleotidase (Rattus norvegicus). Kind of assay: Inhibition of purified rat liver 5'-nucleotidase using IMP as substrate assessed as reduction in substrate dephosphorylation at 2 to 6 mM.

Activity calls are given as the source filed them. The rule behind the calls is not given here.

5'-nucleotidase (Homo sapiens), sequence (P21589 whole entry): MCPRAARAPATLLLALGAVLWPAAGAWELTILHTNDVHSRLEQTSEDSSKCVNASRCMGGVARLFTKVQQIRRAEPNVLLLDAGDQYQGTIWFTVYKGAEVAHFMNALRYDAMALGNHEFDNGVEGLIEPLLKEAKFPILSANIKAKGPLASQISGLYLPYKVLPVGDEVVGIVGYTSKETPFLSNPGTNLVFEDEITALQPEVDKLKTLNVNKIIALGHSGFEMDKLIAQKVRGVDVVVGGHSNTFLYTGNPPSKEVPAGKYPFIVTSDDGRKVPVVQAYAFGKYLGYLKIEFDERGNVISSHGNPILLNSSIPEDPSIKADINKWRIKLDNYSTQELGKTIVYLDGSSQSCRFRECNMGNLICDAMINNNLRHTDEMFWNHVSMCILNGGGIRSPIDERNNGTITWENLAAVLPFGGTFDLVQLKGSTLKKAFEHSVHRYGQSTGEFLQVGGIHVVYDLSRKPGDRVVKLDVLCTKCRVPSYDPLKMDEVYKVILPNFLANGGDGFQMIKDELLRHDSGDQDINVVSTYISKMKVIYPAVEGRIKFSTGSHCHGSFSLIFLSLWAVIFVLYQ

One may read the inhibition as the drop in the measured response relative to a control, in per cent. For `O=C(Nc1ncnc2[nH]cnc12)c1cccc(-c2ccccc2)c1`, the inhibition in assay [1] was determined as 68%.
On the same count and under the same terms, the value for `O=C(Nc1ncnc2[nH]cnc12)c1cccc(-c2ccc(-c3nn[nH]n3)cc2)c1` was 60%; that for `O=C(Nc1ncnc2[nH]cnc12)c1cccc(-c2ccccc2-c2nn[nH]n2)c1` was 27%.
Turning to `Nc1ncnc2c1ncn2COCc1ccccc1`, the inhibition in assay [2] turned out to be 13%.
Turning to `CCOP(=O)(O)Cn1cnc(-c2cccc(-c3cccc(C(=O)Nc4ncnc5ncn(COCc6ccccc6)c45)c3)c2)c1`, the inhibition in assay [1] was 60%.
The same measure, in the same setting: the value for `O=C(Nc1ncnc2c1ncn2CCO)c1cccc(-c2ccccc2)c1` was 46%; that for `O=C(Nc1ncnc2[nH]cnc12)c1ccccc1-c1ccc(-c2nn[nH]n2)cc1` was 30%.
Consider `Nc1ncnc2ncn(COCc3ccccc3)c12`, for which the inhibition entry in assay [2] was “inactive”.
`O=C(O)Cn1cnc2c(NC(=O)c3cccc(-c4ccccc4)c3)ncnc21`: in assay [1], the inhibition was 62%.
As for `Nc1ncnc2ncn(Cc3ccccc3)c12`, the inhibition in assay [2] amounted to 26%.
For `CC(C)CSC[C@H]1O[C@@H](n2cnc3c(=O)[nH]cnc32)[C@H](O)[C@@H]1O`, in assay [3], the inhibition came out at 50%.
`CCOC(=O)Cn1cnc2c(N)ncnc21`: the inhibition in assay [1] amounted to 3%.
The same measure, in the same setting: the value for `CC(=O)OCCn1cnc2c(NC(=O)c3cccc(-c4ccccc4)c3)ncnc21` was 62%.
On to `CCOC(=O)Cn1cnc2c(NC(=O)c3cccc(-c4ccccc4)c3)ncnc21`, for which the inhibition in assay [1] is 60%.
Regarding `O=C(Nc1ncnc2[nH]cnc12)c1cccc(-c2cccc(-c3nn[nH]n3)c2)c1`, the inhibition in assay [1] stood at 50%.
For `CCOP(=O)(Cn1cnc2c(N)ncnc21)OCC`, the inhibition entry in assay [2] is “inactive”.
For `CCOP(=O)(Cn1cnc2c(NC(=O)c3cccc(-c4ccccc4)c3)ncnc21)OCC`, in assay [1], the inhibition stood at 47%.
Regarding `CC(=O)OCCn1cnc2c(N)ncnc21`, the inhibition result in assay [2] is “inactive”.
For `O=C(Nc1ncnc2ncn(COCc3ccccc3)c12)c1cccc(-c2ccccc2)c1`, the inhibition in assay [1] is 50%.
Still for that read-out and setting: the value for `O=C(Nc1ncnc2nc[nH]c12)c1cccc(-c2cccc(-c3cn(CP(=O)(O)O)cn3)c2)c1` was 49%.
Regarding `Nc1ncnc2c1ncn2Cc1ccccc1`, in assay [2], the inhibition turned out to be 23%.
`CC(C)CSC[C@H]1O[C@@H](n2cnc3c(N)ncnc32)[C@H](O)[C@@H]1O`: the inhibition in assay [4] came to 50%.
In the case of `CCOC(=O)Cn1cnc2c(NC(=O)c3ccc(-c4ccccc4-c4nn[nH]n4)cc3)ncnc21`, in assay [1], the inhibition was determined as 27%.
On to `O=C(Nc1ncnc2[nH]cnc12)c1ccc(-c2ccccc2-c2nn[nH]n2)cc1`, for which the inhibition in assay [1] was 10%.
The same measure, in the same setting: the value for `O=C(Nc1ncnc2c1ncn2COCc1ccccc1)c1cccc(-c2ccccc2)c1` was 34%; that for `O=C(Nc1ncnc2ncn(Cc3ccccc3)c12)c1cccc(-c2ccccc2)c1` was 52%; that for `O=C(Nc1ncnc2c1ncn2Cc1ccccc1)c1cccc(-c2ccccc2)c1` was 57%.
For `CCOP(=O)(O)Cn1cnc(-c2cccc(-c3cccc(C(=O)Nc4ncnc5nc[nH]c45)c3)c2)c1`, in assay [1], the inhibition stood at 75%.
